High-throughput results from PubChem.
V1aR counter – V1a receptor agonism, counter-screen for OXTR agonists; P37288; CHO-V1R cells, Fluo-8 calcium fluorescence, agonist mode; 0% DMSO, 100% 3 nM vasopressin; activation, % at 3 µM; actives 0.25% (n = 320,000); AID 2797;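 active = activation above the mean activation of all tested compounds plus 3 SD, per screening run, cut at about 20% in these data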;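 note: signal is peak over basal fluorescence ratio across a 100 second FLIPR read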
Target sequence (P37288 whole entry, looked up): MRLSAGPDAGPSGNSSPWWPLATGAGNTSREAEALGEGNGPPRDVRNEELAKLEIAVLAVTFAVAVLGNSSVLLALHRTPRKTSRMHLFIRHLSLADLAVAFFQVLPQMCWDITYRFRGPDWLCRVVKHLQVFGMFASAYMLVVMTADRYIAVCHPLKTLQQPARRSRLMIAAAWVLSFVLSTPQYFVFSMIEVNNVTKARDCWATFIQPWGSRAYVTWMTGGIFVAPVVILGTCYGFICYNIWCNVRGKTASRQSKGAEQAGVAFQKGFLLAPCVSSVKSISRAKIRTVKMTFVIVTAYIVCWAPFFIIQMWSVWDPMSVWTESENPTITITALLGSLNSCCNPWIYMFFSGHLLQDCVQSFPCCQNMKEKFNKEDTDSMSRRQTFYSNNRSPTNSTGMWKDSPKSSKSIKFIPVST
OXTR potentiator – potentiates the human oxytocin receptor response; P30559; CHO-OTR cells, Fluo-8 calcium fluorescence, potentiator mode; 0% = oxytocin EC15, 100% = EC100; activation, % at 3 µM; actives 0.061% (n = 320,000); AID 2445;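 active = activation above that plate's cutoff, the mean activation of tested compounds plus 3 SD, cut at about 6.6% in these data, passing the limit was not always enough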
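test system = CHO-OTR cells, human receptor | compound = single-point 3.0 µM | schedule = 6 min compound pre-incubation at room temperature, 100 s kinetic read | signal = Fluo-8 no-wash calcium dye fluorescence, excitation 470-495 nm, emission 515-575 nm | repeats = single well per compound, singlicate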
TRPML3 agonist – human mucolipin-3 channel agonism | Q8TDD5 | HEK293 TRPML3-YFP, Fluo-8 calcium fluorescence; 100% = the carbachol control signal | activation, % at 3 µM | actives 0.29% (n = 220,000) | AID 1448;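 active = activation above its plate's cutoff, the mean activation of the plate's test wells plus 3 SD, cut at about 12% in these data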
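Material: TRPML3-YFP stable HEK293 cells | Dosing: One concentration, 3 µM nominal, 0.3% DMSO | Timing: 125 s total fluorescence read per well | Technique: Fluo-8 calcium dye fluorescence, ex 470-495, em 515-575 nm | Measure: Percent activation from peak-to-basal fluorescence ratio, scaled between DMSO and carbachol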
OXTR ag – agonists of human oxytocin receptor; AID 2435; P30559; activation, % at 3 µM; actives 0.32% (n = 320,000); CHO-OTR cells, Fluo-8 calcium fluorescence; normalized: DMSO 0%, oxytocin 100%;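 active = activation above the mean of all tested compounds plus 3 SD, cutoff set per screening run, cut at about 20% in these data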;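 note: peak over basal fluorescence ratio from a 100 s FLIPR kinetic read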
TRPN1 ag – agonists of zebrafish TRPN1 channel; HEK293 zebrafish TRPN1-YFP, Fluo-8 calcium fluorescence; 100% = response to 87 µM carbachol; activation, % at 3 µM; actives 0.18% (n = 220,000);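 active = activation above its plate's cutoff, the mean activation of test wells on that plate plus 3 SD, cut at about 19% in these data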
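System: zebrafish TRPN1-YFP in HEK293 cells / Dosing: 3 µM single point / Timing: dye loading 1 h at 37 °C, then 30 min room temperature / Signal: Fluo-8 calcium fluorescence, excitation 470-495 nm, emission 515-575 nm / Read-out basis: percent activation from peak over basal fluorescence ratio, control-normalized / Control set: high carbachol 87 µM, low DMSO alone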
TRPN1 counter – counter-screen for TRPML3 agonists: agonists of zebrafish TRPN1 channel; shares compounds with TRPML3 agonist; HEK293 zebrafish TRPN1-YFP, Fluo-8 calcium fluorescence; scaled: carbachol wells 100%, DMSO wells 0%; activation, % at 3 µM; actives 10% (n = 310);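 active = mean activation over replicates above a set limit taken from the earlier TRPN1 channel primary screen, cut at about 19% in these data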
TRPML3 confirm – confirmation of human TRPML3 channel agonists; HEK293 TRPML3-YFP, Fluo-8 calcium fluorescence; 100% set by carbachol, 0% by DMSO; activation, % at 3 µM; AID 1526; actives 80% (n = 310); shares compounds with TRPML3 agonist;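 active = activation above a set limit derived from the earlier primary screen, cut at about 12% in these data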
Numbers stand for hits; . = inactive; / = not tested or not shown. Shown are actives, neighbours in structure and some others; about 0.58% of the full set was active somewhere.

SMILES	V1aR counter	OXTR potentiator	TRPML3 agonist	OXTR ag	TRPN1 ag	TRPN1 counter	TRPML3 confirm
COc1ccc(NC(=O)[C@@H](NS(=O)(=O)c2cccc(Cl)c2)C(C)C)cc1S(=O)(=O)N1CCOCC1	.	.	/	.	/	/	/
COCC(=O)Nc1cc(Cl)ccc1C	.	.	.	.	.	/	/
CCS(=O)(=O)N1CCC(C(=O)N2CCOCC2)CC1	.	.	.	.	.	/	/
COc1ccc(N2C(=O)C(F)(F)C2c2ccccc2F)cc1 (configuration not stated)	/	/	21	/	.	.	34
Cc1cc(-c2cc(C(=O)NCc3ccccc3)on2)nc(NC2CCCC2)n1	.	.	/	.	/	/	/
CC(NC(=O)COC(=O)CCN1C(=O)C2CC=CCC2C1=O)c1ccc(Br)cc1 (configuration not stated)	.	.	/	.	/	/	/
Cc1ccc2ncccc2c1NC(=S)NC(=O)c1ccccc1	.	.	.	.	.	/	/
COc1ccc(NC(=O)c2cc([N+](=O)[O-])ccc2O)cc1	.	.	15	.	.	26	.
COc1cccc(CC(=O)OCC(=O)NNC(=O)c2ccc(Br)cc2)c1	.	.	/	.	/	/	/
COC(=O)c1cnc(N2CCCN(S(=O)(=O)c3ccccc3)CC2)nc1C(F)(F)F	.	.	13	.	.	.	13
Cc1ccccc1OCC(=O)Nc1ccccc1N1CCOCC1	.	.	47.2	.	.	.	56.6
Oc1c(Cl)cc(Cl)cc1Sc1cc(Cl)cc(Cl)c1O	.	.	12.9	.	.	29.4	13.4
Cc1ccc(S(=O)(=O)N(C)CC(=O)O/N=C(\N)c2cccc([N+](=O)[O-])c2)cc1	.	.	62	.	.	.	48
CN1C(=O)c2cccc3c(Cl)ccc(c23)C1=O	.	.	.	.	.	/	/
O=C1CNC(=O)/C(=C\c2ccccc2)N1	.	.	/	.	/	/	/
CCOc1ccccc1N1CCN(S(=O)(=O)c2ccc(Cl)s2)CC1	.	.	37.5	.	.	.	27.0
CCOC(=O)C1CCN(CC(=O)c2c(C)n(C)c3ccc(OC)cc23)CC1	.	.	/	.	/	/	/
CCOC(=O)CSc1nc2c(sc(=S)n2-c2ccccc2OC)c(=O)n1Cc1ccco1	.	.	40.4	.	.	.	59.0
CCN1CCN(CCC(=O)Nc2cc(OC)cc(OC)c2)CC1	.	.	/	.	/	/	/
CCOc1ccc(S(=O)(=O)N(C)C2CCCCC2)cc1	.	.	/	.	/	/	/
CCC1CCCCN1S(=O)(=O)c1ccc(S(=O)(=O)N(Cc2ccccn2)CC2CCCO2)cc1 (configuration not stated)	.	.	28	.	.	.	96
O=C1Cc2ccccc2C(=O)N1c1cccc(Cl)c1	.	.	/	.	/	/	/
O=C(CCc1ccccc1)NNC(=S)NC(=O)c1ccccc1	.	.	.	.	.	/	/
CCCCn1c(C)cc(C)c(S(=O)(=O)c2ccccc2C)c1=O	.	.	18	.	.	.	58
COc1cc(Nc2cc(C)nc3ncnn23)cc(OC)c1OC	.	.	.	.	.	/	/
SMILES	V1aR counter	OXTR potentiator	TRPML3 agonist	OXTR ag	TRPN1 ag	TRPN1 counter	TRPML3 confirm
CC1=C(C)/C(=N\OS(=O)(=O)c2ccc(C)cc2)C=CC1=O	.	.	13.9	.	.	.	14.3
CCOc1ccc(NS(=O)(=O)c2ccc(C(=O)NCc3ccncc3)cc2)cc1	.	.	/	.	/	/	/
O=C(C1=COCCO1)N1CCN(C(c2ccccc2)c2ccccc2)CC1	.	.	.	.	.	/	/
Cc1ccc(CNc2ccc3c(c2)ncn3C(C)C)cc1	.	.	36	.	.	36	29
CCCN1C(=O)/C(=C/c2c(NCCCOCC)nc3c(C)cccn3c2=O)SC1=S	/	/	.	/	.	/	/
Cc1ccc(C)c(S(=O)(=O)N2CCC(c3nc4c(nnn4Cc4ccc5c(c4)OCCO5)c(=O)[nH]3)CC2)c1	.	.	/	.	/	/	/
COCCNC(=S)N/N=C/c1ccc(N2CCOCC2)cc1	.	.	.	.	.	/	/
CN(C1CCCCC1)S(=O)(=O)c1cccc(C#N)c1	.	.	63	.	.	.	44
Cc1onc(-c2ccccc2)c1C(=O)N(Cc1ccco1)Cc1cccs1	/	/	29	/	.	.	19
Cc1ccc(S(=O)(=O)N2CCC(C)CC2)cc1[N+](=O)[O-]	/	/	92.8	/	.	.	86.9
CCN(CC)C(=O)CSC(Nc1ccc(F)cc1)=C(C#N)C#N	.	.	.	.	.	/	/
Cc1ccc(C2=CC(c3ccc(N(C)C)cc3)n3nnnc3N2)cc1 (configuration not stated)	.	.	17.7	.	.	.	.
CCC1CCCCN1S(=O)(=O)c1ccc(S(=O)(=O)N(Cc2cccs2)C2CC2)cc1 (configuration not stated)	.	.	95	.	.	.	112
O=C(COc1ccccc1C(=O)O)Nc1nc2ccc([N+](=O)[O-])cc2s1	.	.	14.2	.	.	21.9	.
CC1CC(C)CN(C(=O)c2cc(S(=O)(=O)N3CCCCC3)ccc2Cl)C1 (configuration not stated)	.	.	/	.	/	/	/
COc1ccccc1C1CN=NC12CCCc1ccccc1C2=O (configuration not stated)	.	.	24.1	.	.	.	91.1
COc1ccc(OC)c(CCNC(=O)C(C)n2nc(C)c3c(C)n(-c4ccc(C)cc4)nc3c2=O)c1 (configuration not stated)	.	.	/	.	/	/	/
CN(C)c1ccc(/C=C(/C(=O)c2ccc(Cl)cc2Cl)n2cncn2)cc1	28.8	.	11.6	21.5	.	21.9	11.9
CCOc1ccccc1N(CC(=O)NC1CCCCC1)C(=O)c1nsc(Cl)c1Cl	.	.	42.9	.	.	.	36.2
Cc1cc(C)cc(N2C(=O)CSC2c2cccs2)c1 (configuration not stated)	.	.	16	.	.	.	16
CCOC(=O)Cn1c(=NC(=O)CSC(C)=O)sc2cc(OC)ccc21	.	.	.	.	.	/	/
COc1ccccc1NS(=O)(=O)c1cc(C(=O)NCc2ccncc2)ccc1C	.	.	/	.	/	/	/
CCOc1ccc(NC(=O)C(C)C(Cc2ccc(C)cc2)C(=O)O)cc1 (configuration not stated)	.	.	/	.	/	/	/
COc1cc(S(=O)(=O)N(C)C2CCCCC2)c(C)cc1C	/	/	54	/	.	.	63
CC1=CC(C)(C)N(C(=O)CSc2nnc(-c3ccc(C)cc3)o2)c2ccc(C)cc21	.	.	62	.	.	.	49
O=C1C=C(NNC(=O)c2ccncc2)CC(c2ccccc2)C1 (configuration not stated)	.	.	19	.	.	.	.
